Measured values as given in publication PMC5723699 (Pharmacology Research & Perspectives, 2017).
Values after ≈ are worked out from the molar mass of the structure shown.

Legend:
Part B repeat-dose = format: in vivo, human; details: for AUC: male, human, in vivo, po, AUC0‐tau, plasma, oral, geometric mean (% CV)
MIP‐1α = assay: Ex vivo whole blood challenge assay; format: cell-based, human
Safety and tolerability = details: for Subjects with drug‐related AEs / Application‐site erythema / Catheter‐site erythema / Contact dermatitis / Headache / Nasopharyngitis / Rash / Subjects with any AE: Part B; for Application‐site erythema / Catheter‐site erythema / Contact dermatitis / Headache / Nasopharyngitis / Rash / Subjects with any AE: 14 days (n = 9)
CYP3A4 = assay: Plasma 4β-hydroxycholesterol-to-cholesterol ratio as marker of CYP3A4 induction; details: following 14 days of dosing
[1] = Part A single ascending dose blood pharmacokinetics; format: in vivo, human
RIPK1 = biological target: T1, RIPK1 (Homo sapiens, UniProt Q13546); assay: RIPK1 target engagement; format: in vivo; details: Part A
T1 sequence (Q13546 1-671): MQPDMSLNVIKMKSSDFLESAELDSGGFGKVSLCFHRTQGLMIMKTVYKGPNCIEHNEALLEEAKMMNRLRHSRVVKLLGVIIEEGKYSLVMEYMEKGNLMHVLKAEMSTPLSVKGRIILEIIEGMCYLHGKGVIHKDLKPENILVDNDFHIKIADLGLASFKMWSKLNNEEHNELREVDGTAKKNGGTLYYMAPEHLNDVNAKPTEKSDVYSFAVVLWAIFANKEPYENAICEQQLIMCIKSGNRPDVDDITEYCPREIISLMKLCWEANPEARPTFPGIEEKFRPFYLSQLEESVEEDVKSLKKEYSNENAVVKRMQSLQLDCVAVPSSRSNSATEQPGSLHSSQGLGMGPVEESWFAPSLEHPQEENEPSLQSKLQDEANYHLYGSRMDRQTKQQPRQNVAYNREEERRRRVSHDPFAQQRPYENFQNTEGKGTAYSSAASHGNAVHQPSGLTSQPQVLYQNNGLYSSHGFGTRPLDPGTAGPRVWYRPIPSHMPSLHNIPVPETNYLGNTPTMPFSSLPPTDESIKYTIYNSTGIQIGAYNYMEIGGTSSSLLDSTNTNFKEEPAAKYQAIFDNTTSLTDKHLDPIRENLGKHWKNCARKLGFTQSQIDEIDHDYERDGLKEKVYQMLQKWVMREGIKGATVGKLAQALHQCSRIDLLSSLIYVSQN

[2] = Analysis of metabolism in blood, plasma, urine and bile; format: in vivo, human
Summary of the method: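 Oral dosing in healthy volunteers. Urine collected at various time points. Bile sampled by Entero-Test in one Part B cohort on Days −1 and 7, about 2 h after the morning dose. Blood/water, plasma, urine and bile analysed for relative levels of parent drug and metabolites.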

CN1C(=O)[C@@H](NC(=O)c2nnc(Cc3ccccc3)[nH]2)COc2ccccc21 [GSK2982772]
AUC (Part B repeat-dose; 20 mg, 20 mg QD, Day 1): 1160 ng·h/mL | AUC (Part B repeat-dose; 20 mg, 20 mg QD, Day 14): 1140 ng·h/mL | AUC (Part B repeat-dose; 60 mg, 60 mg BID, Day 1): 4330 ng·h/mL | AUC (Part B repeat-dose; 60 mg, 60 mg BID, Day 14): 3100 ng·h/mL | AUC (Part B repeat-dose; 60 mg, 60 mg QD, Day 14): 2590 ng·h/mL | AUC (Part B repeat-dose; 120 mg, 120 mg BID, Day 1): 7050 ng·h/mL | AUC (Part B repeat-dose; 120 mg, 120 mg BID, Day 14): 6990 ng·h/mL | Attainment of steady state (trough plasma predose concentration Days 2 to 14) (Part B repeat-dose; repeat dosing): reached a plateau by Day 2 | IC50 (MIP‐1α; Homo sapiens, read-out: Concentration needed to elicit a half‐maximal response in all assays, all assays (MIP‐1α, MIP‐1β, TE)): ~1.4 ng/mL (≈ 3.71 nM) | Inhibition (mean of MIP‐1α and MIP‐1β) (MIP‐1α; Part B Day 14, 60 mg and 120 mg BID, out to 24 hours posttreatment): maximal inhibition | Inhibition (mean of MIP‐1α and MIP‐1β) (MIP‐1α; Part B Day 14, 1.5 hours and 8 hours postdose, all treatment groups): maximal inhibition | Drug‐related AEs (total number) (Safety and tolerability; Part A, reported in 2 subjects, all of mild intensity): 3 | Subjects with drug‐related AEs (Safety and tolerability; 20 mg QD group): 3 subjects | Application‐site erythema (Safety and tolerability; 20 mg QD): 0 n (%) | Catheter‐site erythema (Safety and tolerability; 20 mg QD): 0 n (%) | Contact dermatitis (Safety and tolerability; 20 mg QD): 1 (11) n (%) | Headache (Safety and tolerability; 20 mg QD): 4 (44) n (%) | Nasopharyngitis (Safety and tolerability; 20 mg QD): 0 n (%) | Rash (Safety and tolerability; 20 mg QD): 0 n (%) | Subjects with any AE (Safety and tolerability; 20 mg QD): 7 (78) n (%) | Subjects with drug‐related AEs (Safety and tolerability; 60 mg BID group): 4 subjects | Application‐site erythema (Safety and tolerability; 60 mg BID): 0 n (%) | Catheter‐site erythema (Safety and tolerability; 60 mg BID): 2 (22) n (%) | Contact dermatitis (Safety and tolerability; 60 mg BID): 5 (56) n (%) | Headache (Safety and tolerability; 60 mg BID): 3 (33) n (%) | Nasopharyngitis (Safety and tolerability; 60 mg BID): 1 (11) n (%) | Rash (Safety and tolerability; 60 mg BID): 1 (11) n (%) | Subjects with any AE (Safety and tolerability; 60 mg BID): 9 (100) n (%) | Application‐site erythema (Safety and tolerability; 60 mg QD): 0 n (%) | Catheter‐site erythema (Safety and tolerability; 60 mg QD): 1 (11) n (%) | Contact dermatitis (Safety and tolerability; 60 mg QD): 3 (33) n (%) | Headache (Safety and tolerability; 60 mg QD): 0 n (%) | Nasopharyngitis (Safety and tolerability; 60 mg QD): 0 n (%) | Rash (Safety and tolerability; 60 mg QD): 3 (33) n (%) | Subjects with any AE (Safety and tolerability; 60 mg QD): 6 (67) n (%) | Application‐site erythema (Safety and tolerability; 120 mg BID): 2 (22) n (%) | Catheter‐site erythema (Safety and tolerability; 120 mg BID): 0 n (%) | Contact dermatitis (Safety and tolerability; 120 mg BID): 0 n (%) | Headache (Safety and tolerability; 120 mg BID): 1 (11) n (%) | Nasopharyngitis (Safety and tolerability; 120 mg BID): 3 (33) n (%) | Rash (Safety and tolerability; 120 mg BID): 0 n (%) | Subjects with any AE (Safety and tolerability; 120 mg BID): 6 (67) n (%) | AEs involving clinical laboratory or electrocardiogram abnormalities (Safety and tolerability; any part of the study): no AEs involving clinical laboratory abnormalities or electrocardiogram abnormalities were reported | Serious AEs, suicidality or deaths (Safety and tolerability; any part of the study): No serious AEs, suicidality or deaths were reported | Overall safety and tolerability (Safety and tolerability; single and repeat doses, healthy adult male volunteers): generally safe and well tolerated | Vital signs, physical, neurological examinations, respiratory assessments (Safety and tolerability; whole study): no clinically significant abnormal findings | CYP3A4 induction (CYP3A4): no evidence of CYP3A4 induction | Time to C max ([1]; blood, single dose 10 mg capsule, fasted): 1.5 h | Median time to C max ([1]; blood, single dose 0.1, 0.5 and 2.5 mg in solution, fasted): ≤ 1 h | Time to C max ([1]; blood, single dose 120 mg capsule, fasted): 2.5 h | Dose linearity of kinetics ([1]; dose range 0.1‐120 mg): approximately linear kinetics | half-life ([1]; male, human, whole blood, oral): ~6 h | Percent TE (RIPK1; 1.5 hours postdose, single doses of 10 mg and above): > 90% | Percent TE (>90% level) (RIPK1; 8 hours postdose, single doses of 40 mg and above): sustained | Percent TE (RIPK1; 48 hours postdose, all dose groups): negligible | Unchanged drug in urine ([2]; in vivo): trace levels | Unchanged drug in blood and plasma extracts ([2]; single and repeat oral dosing, together with N‐glucuronide metabolite): major circulating drug‐related components
